In ChEMBL document CHEMBL5030534, “Discovery of Novel Anti-Breast-Cancer Inhibitors by Synergistically Antagonizing Microtubule Polymerization and Aryl Hydrocarbon Receptor Expression” (J Med Chem, 2021):
Calls of active or inactive are those of the source. The calls are words filed in the database; no cut-off is given here.

Tests used:
MCF7 [1] = assay: Antiproliferative activity against human MCF7 cells assessed as reduction in cell viability incubated for 48 hrs by MTT assay; format: functional, cell-based; settings: MCF7, 48 h
Summary of the method: (§1)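 Cells seeded at 5 × 10³ per well, incubated overnight, then exposed to a range of compound concentrations for 48 h. MTT added for 4 h, medium replaced with DMSO, absorbance read at 570 nm. MCF-7, L-O2 grown in DMEM; MCF-10A, MCF-7/ADR in RPMI 1640. Three independent runs.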

[2] = Antiproliferative activity against human MCF7/ADR cells assessed as reduction in cell viability incubated for 48 hrs by MTT assay; format: functional, cell-based; settings: MCF7, 48 h
Summary of the method: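 Cells seeded at 5 × 10³ per well, incubated overnight, then exposed to a range of compound concentrations for 48 h. MTT added for 4 h, medium replaced with DMSO, absorbance read at 570 nm. Three independent runs.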

MCF-10A = assay: Antiproliferative activity against human MCF-10A cells assessed as reduction in cell viability incubated for 48 hrs by MTT assay; format: cell-based; summary of the method: as §1
L02 = assay: Antiproliferative activity against human L-O2 cells assessed as reduction in cell viability incubated for 48 hrs by MTT assay; format: cell-based; settings: L02, 48 h; summary of the method: as §1
Tubulin (Homo sapiens) = Tubulin (Homo sapiens) (UniProt P68371+Q9H4B7+P0DPH7+P68366+Q13509+Q71U36+P04350+Q3ZCM7+P07437+P68363+Q9BQE3+Q6PEY2+Q13885+Q9BVA1+Q9BUF5); assay: Induction of microtubule depolymerization in human MCF7 cells at 10 uM measured every 5 mins for 60 mins by spectrophotometric method; format: cell-based
Summary of the method: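 Purified tubulin at 2 mg/mL in PEM buffer preincubated on ice with compound or DMSO. PEG added to a final 3 mg/mL, then polymerization followed at 37 °C by absorbance at 350 nm every 5 min for 60 min.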

MCF7 [3] = assay: Antitumor activity against human MCF7 cells xenografted in BALB/c nude mouse assessed as decrease in tumor weight at 20 mg/kg, iv administered every 2 days for 21 days and measured every 2 days; format: functional; design: scale not given: the % may be the effect or the level left; settings: time 21 day
Summary of the method: (§2)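 MCF-7 cells (6 × 10⁶) injected subcutaneously into right flank of BALB/c nude mice; after 7 days animals randomized, eight per group. Dosing iv every 2 days for 21 days, vehicle 10% DMSO/5% Tween 80/85% saline. Tumor size and body weight recorded every 2 days; tumors excised and weighed at sacrifice.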

MCF7 [4] = assay: Antitumor activity against human MCF7 cells xenografted in BALB/c nude mouse assessed as decrease in tumor weight at 10 mg/kg, iv administered every 2 days for 21 days and measured every 2 days; format: functional; design: scale not given: the % may be the effect or the level left; settings: time 21 day; summary of the method: as §2

Compound	IC50 (MCF7 [1])	IC50 [2]	IC50 (MCF-10A)	IC50 (L02)	Activity (Tubulin (Homo sapiens))	Activity (MCF7 [3])	Activity (MCF7 [4])
COc1ccc(/C=C\c2cc(OC)c(OC)c(OC)c2)cc1O [COMBRETASTATIN A4]	4.8 nM		99 nM	10.3 nM	Active	37.5%	
Cc1cc(N(C)c2ccc(-c3ccccc3)cc2)c2ccccc2n1	> 1000 nM	817 nM	> 1000 nM	3450 nM			
Cc1cc(N(C)c2ccc(C(F)(F)F)cc2)c2ccccc2n1	> 1000 nM	859 nM	> 1000 nM	3840 nM			
CC(=O)O[C@H]1C(=O)[C@@]2(C)[C@H]([C@H](OC(=O)c3ccccc3)[C@]3(O)C[C@H](OC(=O)[C@H](O)[C@@H](NC(=O)c4ccccc4)c4ccccc4)C(C)=C1C3(C)C)[C@]1(OC(C)=O)CO[C@@H]1C[C@@H]2O [PACLITAXEL]					inactive		84.2%
COc1cc(N(C)c2cc(C)nc3ccccc23)cc(OC)c1OC	> 1000 nM	912 nM	> 1000 nM	4120 nM			
Cc1ccc(N(C)c2cc(C)nc3ccccc23)cc1	103 nM	54 nM	184 nM	1530 nM			
Cc1cc(N(C)c2ccc(N(C)C)cc2)c2ccccc2n1	943 nM	33 nM	49 nM	227 nM			

Now from value to compound, other results behind:

IC50 (MCF7 [1])	Compound	IC50 [2]	IC50 (MCF-10A)	IC50 (L02)	Activity (Tubulin (Homo sapiens))	Activity (MCF7 [3])	Activity (MCF7 [4])
4.5 nM	Cc1cc(N(C)c2cnc3c(ccn3C)c2)c2ccccc2n1	6.1 nM	24 nM	10 nM			
25 nM	CCN(CC)c1ccc(N(C)c2cc(C)nc3ccccc23)cc1	267 nM	12 nM	31 nM			
54 nM	Cc1cc(N(C)c2ccc3c(c2)OCO3)c2ccccc2n1	46 nM	127 nM	2500 nM			
2.4 nM	Cc1cc(N(C)c2ccc3c(c2)cc(C)n3C)c2ccccc2n1	2.2 nM	10 nM	7.3 nM			
2.1 nM	Cc1nc(N(C)c2cnc3c(ccn3C)c2)c2ccccc2n1	2.1 nM	16 nM	7.3 nM			
97 nM	COc1ccc(N(C)c2cc(C)nc3ccccc23)cc1OC	29 nM	473 nM	2170 nM			
